Reference: ChEMBL document CHEMBL4393735, “Molecular modelling, synthesis, and biological evaluations of a 3,5-disubstituted isoxazole fatty acid analogue as a PPARα-selective agonist” (Bioorg Med Chem, 2019)
Activity calls are given as the source filed them.

Experiments:
[1] = molecular target: T1, Peroxisome proliferator-activated receptor alpha (Homo sapiens) (UniProt Q07869); test: Agonist activity at PPARalpha in human Huh7 cells assessed as PPARA mRNA expression at 50 uM measured after 18 hrs by qRT-PCR analysis; format: cell-based
T1 sequence (whole entry): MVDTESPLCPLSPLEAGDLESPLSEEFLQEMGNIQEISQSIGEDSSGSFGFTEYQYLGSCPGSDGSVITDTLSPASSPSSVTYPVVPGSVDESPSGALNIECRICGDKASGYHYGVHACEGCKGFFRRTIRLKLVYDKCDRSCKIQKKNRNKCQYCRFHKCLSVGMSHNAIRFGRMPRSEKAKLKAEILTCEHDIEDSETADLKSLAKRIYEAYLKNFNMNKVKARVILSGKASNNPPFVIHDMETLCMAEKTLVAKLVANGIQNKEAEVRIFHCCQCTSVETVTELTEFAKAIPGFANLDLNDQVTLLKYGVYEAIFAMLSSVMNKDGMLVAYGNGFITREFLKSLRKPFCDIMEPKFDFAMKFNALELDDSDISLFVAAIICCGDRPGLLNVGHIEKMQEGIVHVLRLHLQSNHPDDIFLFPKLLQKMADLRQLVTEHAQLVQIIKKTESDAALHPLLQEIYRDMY
Summary of the method: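 Treatment for 18 h at 50 μM (or 1 μM for the 1 μM agents), DMSO vehicle. Harvested for qPCR. mRNA normalized to TBP by the comparative threshold method, expressed relative to DMSO control. Two biological replicates run in duplicate, mean ± SEM. Primary hepatocytes came from male C57BL/6N mice aged 7–8 weeks, isolated by portal-vein perfusion and digestion, seeded on collagen I and used on day 2. HuH-7 cells were kept in DMEM with 10% FBS and ITS.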

[2] = molecular target: T2, Peroxisome proliferator-activated receptor alpha (Homo sapiens, UniProt Q07869); test: Agonist activity at full length human FLAG-tagged GAL4-DBD fused PPARalpha LBD (168 to 468 residues) expressed in COS1 cells measured after 18 hrs by dual luciferase reporter gene assay; format: cell-based
T2 sequence (Q07869 whole entry): T1 sequence (whole entry)
Summary of the method: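 Dose-response in COS-1 cells transfected with GAL4-DBD–human PPARα or PPARγ LBD, a 5×UAS-SV40 firefly reporter and pRL-CMV. Cells were treated with increasing concentrations in 0.1% DMSO (final) 6 h post-transfection, then for 18 h. Firefly/Renilla ratio, normalized to GAL4-only activity. EC50 was taken from a sigmoidal dose-response fit. At least three independent transfections in quadruplicate.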

[3] = system: COS-1; test: Cytotoxicity against African green monkey COS1 cells assessed as reduction in cell viability at 10^-4 M by XTT based assay; conditions: chlorocebus aethiops, cos-1, 100 µM
Summary of the method: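 COS-1 cells were treated across the same concentration series as the GAL4 dose-response runs. Cytotoxicity was measured as LDH released into medium (absorbance 492/750 nm) and by XTT viability assay (absorbance 450/690 nm). Results expressed relative to control.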

[4] = molecular target: T1, Peroxisome proliferator-activated receptor alpha (Homo sapiens); test: Agonist activity at full length human FLAG-tagged GAL4-DBD fused PPARalpha LBD (168 to 468 residues) expressed in COS1 cells transfected with hRXRalpha and pGL3-CPT1AInt PPRE mutant assessed as CPT1A mRNA level at 50 uM measured after 18 hrs by dual luciferase reporter gene assay; format: cell-based
Summary of the method: (§1)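 COS-1 cells were transfected with full-length human PPARα (or PPARγ) plus RXRα expression plasmids, with a wild-type or PPRE-mutated CPT1A-intronic (or PLIN1) luciferase reporter and pRL-CMV. Cells were treated with 50 μM in 0.1% DMSO (final) for 18 h. Dual-luciferase read-out normalized to DMSO control. Three biological replicates in quadruplicate, mean ± SEM.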

[5] = system: SGBS; test: Upregulation of FABP4 gene expression in human preadipocyte derived from Simpson-Golabi-Behmel syndrome (SGBS) patient at 25 uM measured for 12 days by qRT-PCR analysis; format: functional, cell-based
Summary of the method: (§2)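 SGBS cells were differentiated with serum-free induction medium containing 25 μM test agent, 2 μM rosiglitazone or 0.1% DMSO from day 0. IBMX and dexamethasone were removed on day 4 and medium was renewed on day 8. RNA was taken on days 0, 4, 8 and 12 for qPCR, normalized to TBP and to day 0. At least three biological replicates in duplicate, two-way ANOVA with Bonferroni.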

[6] = molecular target: T1, Peroxisome proliferator-activated receptor alpha (Homo sapiens); test: Agonist activity at full length human FLAG-tagged GAL4-DBD fused PPARalpha LBD (168 to 468 residues) expressed in COS1 cells at 25 to 50 uM measured after 18 hrs by dual luciferase reporter gene assay relative to pirinixic acid; format: cell-based
Summary of the method: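 COS-1 cells were transfected with GAL4-DBD–PPARα-LBD, a 5×UAS luciferase reporter and a Renilla control. After 6 h, cells were treated with 0, 25 or 50 μM test compound or pirinixic acid in 0.1% DMSO (final) for 18 h. Dual-luciferase read-out, firefly/Renilla ratio, normalized to DMSO control and GAL4.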

[7] = molecular target: T3, Peroxisome proliferator-activated receptor gamma (Homo sapiens) (UniProt P37231); test: Agonist activity at full length human FLAG-taggedGAL4-DBD fused PPARgamma LBD (205 to 505 residues) expressed in COS1 cells at 25 to 50 uM measured after 18 hrs by dual luciferase reporter gene assay; format: cell-based
T3 sequence (whole entry): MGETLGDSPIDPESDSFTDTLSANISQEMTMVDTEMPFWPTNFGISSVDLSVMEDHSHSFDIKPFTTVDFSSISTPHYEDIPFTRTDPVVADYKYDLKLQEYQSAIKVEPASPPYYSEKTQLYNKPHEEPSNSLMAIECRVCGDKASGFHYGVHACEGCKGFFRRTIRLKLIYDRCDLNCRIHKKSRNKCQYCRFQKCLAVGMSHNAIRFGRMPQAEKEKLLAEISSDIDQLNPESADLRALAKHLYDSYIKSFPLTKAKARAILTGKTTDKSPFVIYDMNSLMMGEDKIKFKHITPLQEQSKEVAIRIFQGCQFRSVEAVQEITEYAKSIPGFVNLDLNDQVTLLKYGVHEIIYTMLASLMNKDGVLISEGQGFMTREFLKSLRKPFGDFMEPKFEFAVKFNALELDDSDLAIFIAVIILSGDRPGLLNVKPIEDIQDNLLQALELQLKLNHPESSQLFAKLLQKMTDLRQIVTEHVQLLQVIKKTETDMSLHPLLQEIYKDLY
Summary of the method: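 COS-1 cells were transfected using Lipofectamine 2000 with GAL4-DBD–human NR-LBD plasmid, a 5×UAS-SV40 firefly luciferase reporter and pRL-CMV. After 6 h, cells were treated with 0, 25 or 50 μM in 0.1% DMSO (final) for 18 h. Firefly signal was normalized to Renilla, then to DMSO control and GAL4-only. Three biological replicates in quadruplicate, mean ± SEM, two-way ANOVA with Bonferroni.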

[8] = molecular target: T1, Peroxisome proliferator-activated receptor alpha (Homo sapiens); test: Agonist activity at full length human FLAG-tagged GAL4-DBD fused PPARalpha LBD (168 to 468 residues) expressed in COS1 cells transfected with hRXRalpha and hCPT1A-driven reporter assessed as increase in CPT1A mRNA level at 50 uM measured after 18 hrs by dual luciferase reporter gene assay; format: cell-based; summary of the method: as §1
[9] = system: SGBS; test: Upregulation of CEBPA gene expression in human preadipocyte derived from Simpson-Golabi-Behmel syndrome (SGBS) patient at 25 uM measured for 12 days by qRT-PCR analysis; format: functional, cell-based; summary of the method: as §2

Activity [1]: inactive | EC50 [2]: 47 µM | Activity [4]: inactive | fold change (FC) [6]: 2.5 | Activity [7]: inactive | Activity [8]: Active
Compound: CCCCCCCc1cc(CCCCCC(=O)O)no1
Activity [3]: Toxic | Activity [5]: Active | Activity [9]: Active
